From ChEMBL document CHEMBL1158353, “N1-Alkylated 3,4-dihydropyrimidine-2(1H)-ones: Convenient one-pot selective synthesis and evaluation of their calcium channel blocking activity” (Eur J Med Chem, 2009)

Key:
[1] = Inhibition of calcium channel in pig carotid artery assessed as relaxation of KCl-induced tissue contraction; assay type: tissue-based, Sus scrofa
Procedure, shortened: (§1)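 Arterial strips equilibrated 90-120 min in PSS at 37 °C, pH 7.4, bubbled with 100% O₂, under ~2 g passive force (near L_0), and repeatedly contracted with 110 mM KCl (equimolar NaCl substitution) until force stabilized. Then precontracted with 110 mM KCl PSS to stable force; cumulative compound addition (1 μM to 30 mM), DMSO vehicle control. Force expressed as percent of initial maximal KCl response at each concentration.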

Sus scrofa = organism: Sus scrofa; assay: Inhibition of calcium channel in pig carotid artery assessed as relaxation of KCl-induced tissue contraction at 1 uM to 30 mM; assay type: tissue-based; procedure, shortened: as §1

IC50 [1] [µM] | SMILES | inhibition (Sus scrofa) [%]
100 | CCOC(=O)C1=C(C)N(CC)C(=O)NC1c1ccccc1 (stereo not drawn) | 40
100 | C=CCN1C(=O)NC(c2ccccc2)C(C(=O)OCC)=C1C (stereo not drawn) | 40
100 | CCCCCN1C(=O)NC(c2ccccc2)C(C(=O)OCC)=C1C (stereo not drawn) | 40
100 | CCCCN1C(=O)NC(c2ccccc2)C(C(=O)OCC)=C1C (stereo not drawn) | 40
100 | CCCN1C(=O)NC(c2ccccc2)C(C(=O)OCC)=C1C (stereo not drawn) | 40
100 | CCCCCCCCCCN1C(=O)NC(c2ccccc2)C(C(=O)OCC)=C1C (stereo not drawn) | 40

SMILES | IC50 [1] [µM] | inhibition (Sus scrofa) [%]
COC(=O)C1=C(C)NC(C)=C(C(=O)OC)C1c1ccccc1[N+](=O)[O-] [NIFEDIPINE] | 10 | –
